GRK2 aptamer HTS: compounds blocking aptamer binding on GRK2 – biochemical, human GRK2, bead flow cytometry, HTS, primary screen; 0.59% of 330,000 active; inhibition of aptamer binding, % at 10 µM; FAM-aptamer displacement from GRK2; Beta-adrenergic receptor kinase 1 (Homo sapiens), P25098; AID 488847, 2010;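 active = inhibition of aptamer binding above 40%, roughly 3 SD of noise, on plates passing a quality check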;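 also: median bead fluorescence of bound FAM aptamer so fluorescent compounds give negative values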
Target sequence (P25098 whole entry, looked up): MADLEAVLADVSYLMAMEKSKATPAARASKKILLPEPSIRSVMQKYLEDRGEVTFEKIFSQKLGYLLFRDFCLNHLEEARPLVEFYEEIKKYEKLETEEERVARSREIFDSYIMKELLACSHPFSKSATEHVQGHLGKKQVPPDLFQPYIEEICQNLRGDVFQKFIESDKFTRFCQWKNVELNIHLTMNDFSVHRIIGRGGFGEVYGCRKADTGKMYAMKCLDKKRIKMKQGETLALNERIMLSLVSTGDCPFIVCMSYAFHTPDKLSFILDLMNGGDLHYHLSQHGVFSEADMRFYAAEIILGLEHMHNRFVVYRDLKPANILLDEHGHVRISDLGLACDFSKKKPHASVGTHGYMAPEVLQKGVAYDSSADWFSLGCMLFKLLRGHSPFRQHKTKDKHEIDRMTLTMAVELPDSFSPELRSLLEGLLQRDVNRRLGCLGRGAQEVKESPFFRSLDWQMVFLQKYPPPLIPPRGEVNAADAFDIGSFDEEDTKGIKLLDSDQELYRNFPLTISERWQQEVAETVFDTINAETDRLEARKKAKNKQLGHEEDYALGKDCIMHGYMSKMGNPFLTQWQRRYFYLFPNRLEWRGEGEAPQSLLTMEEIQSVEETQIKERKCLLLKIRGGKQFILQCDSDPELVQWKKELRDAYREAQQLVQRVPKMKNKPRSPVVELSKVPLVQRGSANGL
SR-BI DiI-HDL act: activators of SR-BI mediated DiI-HDL uptake, primary screen, ldlA[mSR-BI] CHO cells, DiI fluorescence; 3 h; 100 = double the neutral-control signal; activation, % at 12.5 µM; 0.096% of 320,000 active; AID 504775, 2011;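 active = mean replicate activation of at least 60% and every replicate at or above 60%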
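Test system: SR-BI-overexpressing, LDLR-lacking CHO cells. Measured by: DiI fluorescence, bottom read. Medium: Ham's F12 with 0.5% BSA, HEPES 25 mM, pH 7.4. Timing: 3 h uptake period with compound, 37 °C.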
SR-BI DiI inh: inhibitors of SR-BI mediated HDL lipid uptake, primary screen, ldlA[mSR-BI] cells, fluorescence, single point | 0.96% of 320,000 active | AID 488896, 2010 | ldlA[mSR-BI] CHO cells, DiI-HDL uptake fluorescence, 3 h | inhibition, % at 12.5 µM;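 active = mean replicate inhibition of at least 70% and a set share of replicates each scoring 70 or more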
Rin1 Abl inh: inhibitors of Rin1-Abl protein binding, primary screen, biochemical, TR-FRET. Tyrosine-protein kinase ABL1 (Homo sapiens) + Ras and Rab interactor 1 (Homo sapiens), …. 0.4% of 360,000 active. AID 588664, 2011. inhibition, % at 7.35 µM; in the data active = inhibition above about 5%, passing the limit was not always enough
Rin1-Abl confirm: Rin1-Abl binding inhibitor retest, confirmation, biochemical, TR-FRET; shares compounds with Rin1 Abl inh; purified proteins; inhibition, % at 7.35 µM; 49% of 1,300 active
GFP quencher: GFP fluorescence inhibitors and quenchers, artefact control for Rin1-Abl interaction inhibitor project, biochemical. 8.5% of 1,300 active. inhibition, % at 6.75 µM. shares compounds with Rin1 Abl inh. inhibitors/quenchers counterscreen;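 also: ABL1-eGFP fusion protein alone without its partner RIN1-SBP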
GFP quench dose: GFP fluorescence inhibitors and quenchers, dose response, artefact control for Rin1-Abl interaction inhibitor project, biochemical; shares compounds with Rin1 Abl inh; GFP fluorescence interference/quenching counterscreen; IC50, µM; 230 tested, under 10 active; AID 602182, 2012; call rule not given here;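 also: ABL1-eGFP fusion protein alone without its RIN1 binding partner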
Each line names hits and unclear results; the compound was inactive in the other large screens (follow-up assays come after a bar, where shown). Shown are actives, neighbours in structure and some others; about 1.9% of the full set was active somewhere. Rule as the data show it, unless noted: active = inhibition above about 6.5%; inactive = the rest.

COc1ccccc1CC(NC(C)=O)C(=O)NC1CCN(S(=O)(=O)c2ccc(NC(C)=O)cc2)CC1 (stereo not drawn)	Rin1 Abl inh 12.0 (no result: SR-BI DiI-HDL act, SR-BI DiI inh) | Rin1-Abl confirm inactive | GFP quencher inactive
CCOC(=O)CCCCC(=O)c1[nH]c(=O)[nH]c1CSc1nc(C)cc(=O)[nH]1	Rin1 Abl inh 82.0 | Rin1-Abl confirm 85.9 | GFP quencher inactive | GFP quench dose inactive
COc1ccc(/C=N\NC(=O)c2cc(O)c(O)c(O)c2)cc1COc1ccc(C(=O)OCC(C)C)cc1	SR-BI DiI inh 79, Rin1 Abl inh 15 | Rin1-Abl confirm 11 | GFP quencher inactive
CCOc1cc(/C=N/NC(=O)c2cc(-c3cccc(OC)c3)nc3ccccc23)ccc1O	none (no result: SR-BI DiI-HDL act, SR-BI DiI inh)
CNc1nc(C)c(C(=O)c2ccc(Cl)cc2)s1	none
CCOC(=O)c1cc(-c2ccccc2)sc1NC(=O)C(C)OC(=O)c1ccncc1 (stereo not drawn)	none
COc1cccc(NS(=O)(=O)c2ccc3c(c2)C2C=CCC2C(c2ccc(C(=O)O)cc2)N3)c1 (stereo not drawn)	Rin1 Abl inh 11.5 | Rin1-Abl confirm inactive | GFP quencher 7.1
Clc1ccc(C=Cc2ccccn2)c(Cl)c1	none (no result: GRK2 aptamer HTS)
COc1cc(C(=O)OCC(=O)Nc2ccc(S(=O)(=O)N3CCCC3)cc2)cc(OC)c1OC	Rin1 Abl inh 18 | Rin1-Abl confirm 30 | GFP quencher inactive | GFP quench dose inactive
O=c1[nH]c2ccccc2n1CCCSCCCn1c(=O)[nH]c2ccccc21	Rin1 Abl inh 8.7 | Rin1-Abl confirm 14.4 | GFP quencher inactive
Oc1ccc(/C=N/NC(=S)Nc2cccnc2)c(O)c1O	Rin1 Abl inh 31 (no result: GRK2 aptamer HTS) | Rin1-Abl confirm 19 | GFP quencher 15
CCc1cc2c(SCC(=O)NC3CC3)ncnc2s1	none
CN(/N=C/c1ccc(O)cc1O)c1ncc(C(F)(F)F)cc1Cl	Rin1 Abl inh 8.6 | Rin1-Abl confirm inactive | GFP quencher inactive
CCN(CC)CCNC(=O)C(Cl)=C1C(Cl)=C(Cl)C(Cl)=C1Cl	none (no result: GRK2 aptamer HTS)
O=C1CN(C(=O)COc2ccccc2)CCN1	Rin1 Abl inh 8.5 | Rin1-Abl confirm inactive | GFP quencher inactive
O=C(c1ccco1)N1CCc2[nH]nc(-c3ccc(Cl)cc3)c2C1	Rin1 Abl inh 16 | Rin1-Abl confirm inactive | GFP quencher inactive
CC(=O)c1sc(NC(=O)CN2C(=O)C3CCCCC3C2=O)nc1-c1ccccc1 (stereo not drawn)	none
CN(C)c1ccc(/C=N/NC(=O)c2ccccc2)cc1	none
O=C1c2ccccc2/C(=C\C#Cc2ccccn2)N1c1ccccc1	none
C=C1C(=O)C23C(O)C1CCC2C12CCCC(C)(COC(C)=O)C1C(O)C3(O)OC2 (stereo not drawn)	none (no result: GRK2 aptamer HTS)
c1ccc(CSc2ccc(-c3ccc4c(c3)OCO4)nn2)cc1	none
Oc1ccc(/C=N/N2CCCCC2)c(O)c1O	Rin1 Abl inh 25 | Rin1-Abl confirm 32 | GFP quencher inactive | GFP quench dose inactive
COc1ccc2sc(-c3ccc(S(C)(=O)=O)cc3)c(C#CCO)c2c1	none
CCc1ccccc1NC(=S)N(CCN1CCOCC1)Cc1ccccc1F	none
CCCOC(=O)c1ccc(NC(=O)CCC(=O)OCC)cc1	Rin1 Abl inh 10 | Rin1-Abl confirm 14 | GFP quencher inactive
Cc1ccc(-n2c(=O)c3sccc3n(CC(=O)N3CCCC3)c2=O)cc1	Rin1 Abl inh 5.8 | Rin1-Abl confirm inactive | GFP quencher inactive
CN(c1ccccc1)c1ncnc2c1ncn2C	none (no result: GRK2 aptamer HTS)
CN(CC(=O)Nc1cccc(F)c1)C(=O)c1ccc(OCc2ccccc2)cc1	Rin1 Abl inh 12.0 | Rin1-Abl confirm inactive | GFP quencher inactive
Cc1ccc(S(=O)(=O)N(C)C[C@@H]2OCc3cn(nn3)CCCC(=O)N([C@H](C)CO)C[C@H]2C)cc1	none (no result: GRK2 aptamer HTS, SR-BI DiI-HDL act, SR-BI DiI inh)
COCCCN1C(=O)c2[nH]nc(-c3ccccc3O)c2C1c1cccc(Cl)c1 (stereo not drawn)	none
COC(=O)c1ccc(COC(=O)c2ccc(CO)cc2)o1	Rin1 Abl inh 7.3 | Rin1-Abl confirm inactive | GFP quencher inactive
CC(C)NC(=O)N(C)C[C@@H]1Oc2ccc(NC(=O)CCN3CCOCC3)cc2CC(=O)N([C@@H](C)CO)C[C@@H]1C	none
CN(C)c1nc(NCc2ccccc2)nc(SCC(=O)Nc2ccc(Cl)c(Cl)c2)n1	none
COc1ccc(CCCc2nnc(SCC(=O)Nc3nccs3)n2C)cc1C	Rin1 Abl inh 8.4 | Rin1-Abl confirm inactive | GFP quencher inactive
COc1ccc(C(=O)OCC(=O)N2c3ccccc3CC2C)cc1S(=O)(=O)N1CCOCC1 (stereo not drawn)	none (no result: GRK2 aptamer HTS, SR-BI DiI-HDL act, SR-BI DiI inh)
O=C(N/N=C/c1cn(-c2cccs2)nc1-c1ccccc1)c1ccccc1Br	none
COc1cc(O)c(C(C)=O)c(CC(=O)O)c1	Rin1 Abl inh 19.8 | Rin1-Abl confirm 25.4 | GFP quencher inactive | GFP quench dose inactive
Cc1nn(-c2ccccc2)c(C)c1/C=N/NC(=O)c1cc(-c2ccc(Cl)s2)[nH]n1	none
O=C(Cc1cnn(-c2ccccc2)c1)c1ccc(O)c(O)c1O	Rin1 Abl inh 13 | Rin1-Abl confirm inactive | GFP quencher 11
CC1(C(=O)Nc2cccc(OC(F)(F)F)c2)Cc2c(-c3cccc(C(N)=O)c3)ccnc2O1 (stereo not drawn)	none (no result: GRK2 aptamer HTS, SR-BI DiI-HDL act, SR-BI DiI inh)
CCOc1ccc(S(=O)(=O)N2CCN(C)CC2)c(C)c1C	Rin1 Abl inh 5.8 | Rin1-Abl confirm inactive | GFP quencher inactive
CC(=O)c1ccc(NC(=O)Nc2ccc(S(=O)(=O)N3CCCC3)cc2)cc1	Rin1 Abl inh 15 | Rin1-Abl confirm 11 | GFP quencher inactive
CCOc1ccccc1CNC(=O)C1CCN(S(=O)(=O)N2CCC(C)CC2)CC1	none (no result: GRK2 aptamer HTS, SR-BI DiI-HDL act, SR-BI DiI inh)
C[C@H](CO)N1C[C@H](C)[C@@H](CN(C)CC2CCCCC2)Oc2c(NS(=O)(=O)c3cccs3)cccc2C1=O	none
COc1ccc(-c2cccc(N3CCN(c4ccccn4)CC3)n2)cc1OC	none (no result: GRK2 aptamer HTS, SR-BI DiI-HDL act, SR-BI DiI inh)
O=C1C2CC=CCC2C(=O)N1c1nccs1 (stereo not drawn)	none (no result: GRK2 aptamer HTS)
CC1CCN(C(=O)c2[nH]cnc2C(=O)NC2CCN(C(=O)OC(C)(C)C)CC2)CC1	Rin1 Abl inh 10 | Rin1-Abl confirm inactive | GFP quencher inactive
CCN(CC)C(=O)[C@H]1CC(CC(=O)NCc2ccco2)C(=O)N2CCc3c([nH]c4ccc(OC)cc34)[C@]12C (stereo partly drawn)	none
COc1cc(=O)[nH]c(SCC(=O)Nc2ccc3ccccc3c2)n1	Rin1 Abl inh 12.7 | Rin1-Abl confirm inactive | GFP quencher inactive
CCCCNC(=O)Cn1c(=O)c2c(ncn2CCC(C)C)n(Cc2ccccc2)c1=O	Rin1 Abl inh 20 (no result: SR-BI DiI-HDL act, SR-BI DiI inh) | Rin1-Abl confirm inactive | GFP quencher inactive

High-throughput results (PubChem BioAssay)
